Where “and” joins values, the source holds several entries; their conditions need not be identical. Equal entries are not always repeated.
How the values were obtained:
[1] = target: T1, Amine oxidase [flavin-containing] B (Mus musculus, UniProt Q8BW75); assay: The ability (124 umol/kg/day) to inactivate monoamine oxidaseB (MAO-B) was tested on brain mitochondrial membranes of mice for 3 day; conditions: 72 h
T1 sequence (Q8BW75 whole entry): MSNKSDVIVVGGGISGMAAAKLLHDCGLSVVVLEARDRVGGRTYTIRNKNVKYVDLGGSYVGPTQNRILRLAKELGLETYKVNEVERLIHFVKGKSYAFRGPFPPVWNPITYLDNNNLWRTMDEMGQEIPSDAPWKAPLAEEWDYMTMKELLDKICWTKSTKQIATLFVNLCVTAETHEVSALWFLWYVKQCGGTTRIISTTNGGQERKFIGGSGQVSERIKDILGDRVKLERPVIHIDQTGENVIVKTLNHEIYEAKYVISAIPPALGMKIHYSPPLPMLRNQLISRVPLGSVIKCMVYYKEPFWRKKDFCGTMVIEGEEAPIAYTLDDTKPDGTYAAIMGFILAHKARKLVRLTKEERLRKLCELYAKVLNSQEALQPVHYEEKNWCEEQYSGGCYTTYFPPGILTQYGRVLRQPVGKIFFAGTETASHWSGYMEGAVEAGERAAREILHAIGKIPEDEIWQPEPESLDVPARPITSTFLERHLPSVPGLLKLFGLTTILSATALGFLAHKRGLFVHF

[2] = Ratio of activities of MAO-B / MAO-A; type: functional
[3] = Residual activity was obtained; type: functional
[4] = target: T2, Amine oxidase [flavin-containing] A (Mus musculus, UniProt Q64133); assay: The ability (124 umol/kg/day) to inactivate monoamine oxidase A(MAO-A) was tested on brain mitochondrial membranes of mice, for 3 day; conditions: 72 h
T2 sequence (Q64133 whole entry): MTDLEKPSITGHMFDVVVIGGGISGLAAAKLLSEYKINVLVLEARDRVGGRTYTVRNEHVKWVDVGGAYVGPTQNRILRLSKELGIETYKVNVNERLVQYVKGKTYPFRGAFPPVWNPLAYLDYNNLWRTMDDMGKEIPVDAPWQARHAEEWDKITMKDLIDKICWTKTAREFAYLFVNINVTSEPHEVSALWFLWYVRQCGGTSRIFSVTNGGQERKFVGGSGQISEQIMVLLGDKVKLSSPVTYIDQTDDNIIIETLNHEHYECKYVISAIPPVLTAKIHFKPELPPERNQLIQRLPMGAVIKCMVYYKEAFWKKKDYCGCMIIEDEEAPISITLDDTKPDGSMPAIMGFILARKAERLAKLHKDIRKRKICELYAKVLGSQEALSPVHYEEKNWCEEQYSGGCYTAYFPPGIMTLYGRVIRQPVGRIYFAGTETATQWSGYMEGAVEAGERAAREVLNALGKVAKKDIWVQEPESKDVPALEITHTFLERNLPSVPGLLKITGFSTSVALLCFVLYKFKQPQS

[5] = target: T3, Monoamine oxidase (Mus musculus, UniProt Q8BW75+Q64133); assay: The ability (25 umol/kg/day) to inactivate monoamine oxidase (MAO) was tested on brain mitochondrial membranes of mice, for 3 days; type: functional; conditions: 72 h
T3 sequence (Q8BW75 whole entry): T1 sequence (Q8BW75 whole entry)
T3 sequence (Q64133 whole entry): T2 sequence (Q64133 whole entry)

[6] = target: T2, Amine oxidase [flavin-containing] A; assay: The ability (25 umol/kg/day) to inactivate monoamine oxidase A(MAO-A) was tested on brain mitochondrial membranes of mice, for 3 day; type: functional; conditions: 72 h
[7] = target: T1, Amine oxidase [flavin-containing] B; assay: The ability (25 umol/kg/day) to inactivate monoamine oxidase B (MAO-B) was tested on brain mitochondrial membranes of mice, for 3 day; type: functional; conditions: 72 h
[8] = target: T2, Amine oxidase [flavin-containing] A; assay: The ability of the compound(25 umol/kg/day) to inactivate monoamine oxidase A(MAO-A) was tested on brain mitochondrial membranes of mice, for 3 day.; type: functional; conditions: 72 h
Outline: (§1)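 Male ICR mice (25-35 g), 25 µmol/kg/day ip in sterile saline for 3 days, n = 3; killed day 4, 24 h after last dose. Whole-brain mitochondria isolated by differential centrifugation, lysed in ice-cold water, membranes in 10 mM phosphate pH 7.4. Membranes preincubated 30 min at 37 °C with buffer (total), 3 × 10^-8 M clorgyline (MAO-B), 3 × 10^-7 M deprenyl (MAO-A), or both (residual).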

[9] = target: T1, Amine oxidase [flavin-containing] B; assay: The ability of the compound(25 umol/kg/day) to inactivate monoamine oxidase B (MAO-B) was tested on brain mitochondrial membranes of mice, for 3 day.; type: functional; conditions: 72 h
Outline: as §1

[10] = Residual activity was obtained.; type: functional
Outline: as §1

[11] = target: T3, Monoamine oxidase; assay: The ability of the compound(25 umol/kg/day) to inactivate monoamine oxidase (MAO) was tested on brain mitochondrial membranes of mice, for 3 days.; type: functional; conditions: 72 h
Outline: as §1

SMILES	Activity [1]	Ratio [2]	Activity [3]	Activity [4]	Activity [5]	Activity [6]	Activity [7]	Activity [8]	Activity [9]	Residual activity [10]	Activity [11]
C#CCN(C(=O)OC1=CCN(C)CC1)[C@H](C)Cc1ccccc1	0.78 nmol/min/mg	0.63	0.45 nmol/min/mg	1.1 nmol/min/mg	1.36 nmol/min/mg						
C#CCN(C(=O)OC1=CCN(C)CC1)[C@@H](C)Cc1ccccc1		4.4	0.2 nmol/min/mg		3.75 nmol/min/mg	0.76 nmol/min/mg	3.35 nmol/min/mg				
C#CCN[C@H](C)Cc1ccccc1 [RNORDEPRENYL]		0.71						1.07 nM	0.68 nM	0.46 nM	1.31 nM
C#CCN(C)[C@H](C)Cc1ccccc1 [SELEGILINE]		0.72 and 0.66						0.64 nM and 1.06 nM	0.46 nM and 0.7 nM	0.24 nM and 0.44 nM	0.84 nM and 1.36 nM

Source: ChEMBL document CHEMBL1129413, “Synthesis and selective monoamine oxidase B-inhibiting properties of 1-methyl-1,2,3,6-tetrahydropyrid-4-yl carbamate derivatives: potential prodrugs of (R)- and (S)-nordeprenyl” (J Med Chem, 1996)
